Experimental findings from ChEMBL document CHEMBL1240376, “Characterization of small ColE-like plasmids mediating widespread dissemination of the qnrB19 gene in commensal enterobacteria” (2010) are described below.

What all share (type): functional
Test [1] has as its system Escherichia coli. In words: Antibacterial activity against ampicillin sulfamethoxazole streptomycin kanamycin-resistant Escherichia coli isolate V6-9 carrying qnrB19 gene. The method in brief: (§1)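 MICs determined by broth microdilution following CLSI guidelines, with E. coli ATCC 25922 as quality-control strain in every run. Disk diffusion susceptibility was also performed per CLSI.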

For test [2], the system named is Escherichia coli. In words: Antibacterial activity against ampicillin tetracyclin streptomycin kanamycin-resistant Escherichia coli isolate V32-1 carrying qnrB19 gene. The method in brief:
as §1

In test [3] the test system is Escherichia coli. In words: Antibacterial activity against tetracycline trimethoprim sulfamethoxazole kanamycin-resistant Escherichia coli isolate C14-9 carrying qnrB19 gene. The method in brief:
as §1

Test [4] concerns Escherichia coli. The test can be described thus: Antibacterial activity against Escherichia coli HB101. The method in brief: as §1
In test [5] the test system is Escherichia coli. The test can be described thus: Antibacterial activity against ampicillin tetracycline trimethoprim sulfamethoxazole streptomycin-resistant Escherichia coli isolate Y6-7 carrying qnrB19 gene. The method in brief: as §1
The subject of test [6] is Escherichia coli. In words: Antibacterial activity against tetracycline sulfamethoxazole streptomycin kanamycin-resistant Escherichia coli isolate M66-6 carrying qnrB19 gene. The method in brief: as §1

The structures appear in SMILES notation. In brackets after ≈: the same amount, converted by molar mass.

In the case of `C[C@H]1COc2c(N3CCN(C)CC3)c(F)cc3c(=O)c(C(=O)O)cn1c23.C[C@H]1COc2c(N3CCN(C)CC3)c(F)cc3c(=O)c(C(=O)O)cn1c23.O` [LEVOFLOXACIN], the MIC against Escherichia coli [1] stood at 0.25 µg/mL; against Escherichia coli [2], 0.25 µg/mL; in the test on Escherichia coli [3], 0.25 µg/mL; in the test with Escherichia coli [4], 0.0075 µg/mL.
In the case of `CCn1cc(C(=O)O)c(=O)c2cc(F)c(N3CCNCC3)cc21` [NORFLOXACIN], the MIC turned out to be 0.5 µg/mL (≈ 1.57 µM) in the test on Escherichia coli [1]; 0.25 µg/mL (≈ 0.783 µM) with Escherichia coli [2]; 0.5 µg/mL (≈ 1.57 µM) in the test on Escherichia coli [3]; 0.25 µg/mL (≈ 0.783 µM) against Escherichia coli [5]; 0.25 µg/mL (≈ 0.783 µM) in the test with Escherichia coli [6]; 0.003 µg/mL (≈ 0.00939 µM) in the test with Escherichia coli [4].
`CCn1cc(C(=O)O)c(=O)c2ccc(C)nc21` [NALIDIXIC ACID]: the MIC stood at 32 µg/mL (≈ 138 µM) against Escherichia coli [1]; 32 µg/mL (≈ 138 µM) in the test with Escherichia coli [2]; 32 µg/mL (≈ 138 µM) against Escherichia coli [3]; 16 µg/mL (≈ 68.9 µM) with Escherichia coli [5]; 16 µg/mL (≈ 68.9 µM) in the test on Escherichia coli [6]; 4 µg/mL (≈ 17.2 µM) in the test with Escherichia coli [4].
